Several values for one entry are separate records, joined by “and”; a condition that tells them apart may be missing. Equal entries are not always repeated. Marks after values point to notes of the source that are not given here.
Key:
[1] = Tissue distribution after single IP or PO dose; assay type: in vivo, BALB/c mice; conditions: for MRT inf / Vd/F / concentration at 30 min / half-life / k el / tissue uptake / Tmax: 10 mg/kg; for Tmax / AUC0–t / Cl/F: mean ± SEM
Outline: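 Same single 10 mg/kg IP or PO dosing in female BALB/c mice. Liver, heart, spleen, kidneys and lungs taken at 0.17, 0.5, 1 and 3 h (n = 5), saline-flushed and snap-frozen. Tissue homogenized 1:4 w/v in pH 7.4 saline, liquid–liquid extracted with internal standard, quantified by SFC-MS/MS. Localization index = tissue %ID/g over plasma %ID/mL; mean ± SEM.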

[2] = MBQ-167 distribution in mouse mammary tumors; assay type: in vivo, SCID mice; conditions: 2.5 mg/kg BW 24 h prior to sacrifice, 3-month multiple low-dose regimen
Outline: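 Female SCID mice, 4 weeks old, received 2 × 10^6 GFP-tagged MDA-MB-468 cells into the mammary fat pad. After 1 week, vehicle or 2.5 mg/kg ip was given three times weekly for 3 months. Twenty-four hours after the last dose, five mice per arm got 10 mg/kg 30 min before sacrifice. Tumours were saline-flushed, snap-frozen, homogenized, extracted and quantified by SFC-MS/MS (n = 5).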

[3] = Stability of MBQ-167 in mouse plasma; assay type: physicochemical; conditions: for postpreparative stability RE%: 8 h; for short term stability RE%: 4 h at benchtop; for freeze–thaw stability RE% / long term stability RE%: −80 °C; for freeze–thaw stability RE%: 3 cycles 24 h
Outline: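 Spiked mouse plasma QCs (calibration 1.5–1000 ng/mL) quantified by SFC-MS/MS after protein precipitation; RE% against nominal. Short-term: 2.5 and 950 ng/mL, 4 h at room temperature. Postpreparative: three QC levels (2.5, 450, 950 ng/mL) held at 4 °C. Long-term: −80 °C for 15 and 134 days. Freeze–thaw: three 24 h cycles at −80 °C.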

[4] = Stability of MBQ-167 in mouse liver; assay type: physicochemical; conditions: for postpreparative stability RE% / short term stability RE% / freeze–thaw stability RE% / long term stability RE%: liver; for postpreparative stability RE%: 8 h; for short term stability RE%: 3 h in an ice bucket; for freeze–thaw stability RE% / long term stability RE%: −80 °C; for freeze–thaw stability RE%: 3 cycles 24 h; for long term stability RE%: 90 days
Outline: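 Spiked mouse tissue QCs (calibration 10–1000 ng/mL) quantified by SFC-MS/MS; RE% against nominal. Short-term: 15 and 950 ng/mL, 3 h in an ice bucket. Postpreparative: 15, 450 and 950 ng/mL, 8 h at 4 °C. Long-term: −80 °C for 90 days. Freeze–thaw: three 24 h cycles at −80 °C.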

Cdc42 = conditions: read-out: IC50 for Cdc42 activation; cited from earlier work
[5] = test system: HER2-type mammary fat pad tumor; conditions: 10 mg/kg BW; immunocompromised mice; cited from earlier work
[6] = female, BALB/c, mouse, heart, ip
[7] = female, BALB/c, mouse, heart, po
[8] = female, BALB/c, mouse, kidneys, ip
[9] = female, BALB/c, mouse, kidneys, po
[10] = female, BALB/c, mouse, liver, ip
[11] = female, BALB/c, mouse, liver, po
[12] = female, BALB/c, mouse, lungs, ip
[13] = female, BALB/c, mouse, lungs, po
[14] = female, BALB/c, mouse, spleen, ip
[15] = female, BALB/c, mouse, spleen, po

Q: For `CCn1c2ccccc2c2cc(-n3nncc3-c3ccccc3)ccc21` [MBQ-167], which MRT inf [1, 6] is on record?
A: 0.98 ± 0.01 h

Q: And the Vd/F [1, 6]?
A: 0.334 ± 0.139 L

Q: What about the concentration at 30 min [1, 6] of the same compound?
A: 797 ng/g

Q: And the half-life [1, 6]?
A: 0.97 ± 0.12 h

Q: And the k el [1, 6]?
A: 0.000206 s⁻¹

Q: What about the tissue uptake [1, 6] of the same compound?
A: 0.4 ± 0.11 %ID/g

Q: What about the Tmax ([1]; female, BALB/c, mouse, heart, ip, Tmax, IP 10 mg/kg) of the same compound?
A: 0.5 h

Q: And the MRT inf [1, 7]?
A: 1.03 ± 0.05 h

Q: And the Vd/F [1, 7]?
A: 0.674 ± 0.101 L

Q: And the half-life [1, 7]?
A: 1.34 ± 0.03 h

Q: And the k el [1, 7]?
A: 0.000144 s⁻¹

Q: And the tissue uptake [1, 7]?
A: 0.22 ± 0.03 %ID/g

Q: What about the Tmax ([1]; female, BALB/c, mouse, heart, po, Tmax, PO 10 mg/kg) of the same compound?
A: 0.5 h

Q: And the MRT inf [1, 8]?
A: 2.12 ± 0.07 h

Q: What about the Vd/F [1, 8] of the same compound?
A: 0.023 ± 0.012 L

Q: What about the concentration at 30 min [1, 8] of the same compound?
A: 10500 ng/g

Q: What about the half-life [1, 8] of the same compound?
A: 1.39 ± 0.08 h

Q: What about the k el [1, 8] of the same compound?
A: 0.000139 s⁻¹

Q: And the tissue uptake [1, 8]?
A: 6 ± 1.4 %ID/g

Q: And the MRT inf [1, 9]?
A: 2.7 ± 0.5 h

Q: What about the Vd/F [1, 9] of the same compound?
A: 0.188 ± 0.035 L

Q: What about the half-life [1, 9] of the same compound?
A: 3.4 ± 0.9 h

Q: What about the k el [1, 9] of the same compound?
A: 6.67e-05 s⁻¹

Q: And the tissue uptake [1, 9]?
A: 1.6 ± 0.4 %ID/g

Q: What about the MRT inf [1, 10] of the same compound?
A: 3.56 ± 0.83 h

Q: What about the Vd/F [1, 10] of the same compound?
A: 0.07 ± 0.009 L

Q: What about the concentration at 30 min [1, 10] of the same compound?
A: 4560 ng/g

Q: What about the half-life [1, 10] of the same compound?
A: 2.24 ± 0.81 h

Q: What about the k el [1, 10] of the same compound?
A: 0.000139 s⁻¹

Q: What about the tissue uptake [1, 10] of the same compound?
A: 2.3 ± 0.2 %ID/g

Q: What about the Tmax ([1]; female, BALB/c, mouse, liver, ip, Tmax, IP 10 mg/kg) of the same compound?
A: 0.5 h

Q: And the MRT inf [1, 11]?
A: 5 ± 1 h

Q: And the Vd/F [1, 11]?
A: 0.135 ± 0.108 L

Q: What about the half-life [1, 11] of the same compound?
A: 1.9 ± 0.6 h

Q: And the k el [1, 11]?
A: 0.000119 s⁻¹

Q: And the tissue uptake [1, 11]?
A: 1.6 ± 0.7 %ID/g

Q: And the Tmax ([1]; female, BALB/c, mouse, liver, po, Tmax, PO 10 mg/kg)?
A: 0.5 h

Q: And the MRT inf [1, 12]?
A: 1.27 ± 0.06 h

Q: And the Vd/F [1, 12]?
A: 0.201 ± 0.038 L

Q: And the half-life [1, 12]?
A: 1.84 ± 0.24 h

Q: And the k el [1, 12]?
A: 0.000108 s⁻¹

Q: And the tissue uptake [1, 12]?
A: 0.72 ± 0.08 %ID/g

Q: And the Tmax ([1]; female, BALB/c, mouse, lungs, ip, Tmax, IP 10 mg/kg)?
A: 0.5 h

Q: What about the MRT inf [1, 13] of the same compound?
A: 0.89 ± 0.08 h

Q: What about the Vd/F [1, 13] of the same compound?
A: 0.01 ± 0.004 L

Q: What about the half-life [1, 13] of the same compound?
A: 0.89 ± 0.18 h

Q: What about the k el [1, 13] of the same compound?
A: 0.000242 s⁻¹

Q: What about the tissue uptake [1, 13] of the same compound?
A: 13 ± 5 %ID/g

Q: And the Tmax ([1]; female, BALB/c, mouse, lungs, po, Tmax, PO 10 mg/kg)?
A: 0.5 h

Q: And the MRT inf [1, 14]?
A: 2 ± 0.08 h

Q: What about the Vd/F [1, 14] of the same compound?
A: 0.268 ± 0.135 L

Q: What about the concentration at 30 min [1, 14] of the same compound?
A: 1620 ng/g

Q: And the half-life [1, 14]?
A: 1.89 ± 0.11 h

Q: What about the k el [1, 14] of the same compound?
A: 0.000103 s⁻¹

Q: And the tissue uptake [1, 14]?
A: 0.81 ± 0.16 %ID/g

Q: And the MRT inf [1, 15]?
A: 5.7 ± 0.2 h

Q: And the Vd/F [1, 15]?
A: 0.535 ± 0.042 L

Q: And the half-life [1, 15]?
A: 11 ± 3 h

Q: What about the k el [1, 15] of the same compound?
A: 2.22e-05 s⁻¹

Q: What about the tissue uptake [1, 15] of the same compound?
A: 0.26 ± 0.06 %ID/g

Q: What about the “AUC0–t” value ([1]; heart, IP 10 mg/kg) of the same compound?
A: 0.46 ± 0.14 h %ID/g

Q: And the Cl/F ([1]; heart, IP 10 mg/kg)?
A: 224 ± 66 mL/h

Q: And the “AUC0–t” value ([1]; heart, PO 10 mg/kg)?
A: 0.22 ± 0.03 h %ID/g

Q: And the Cl/F ([1]; heart, PO 10 mg/kg)?
A: 347 ± 44 mL/h

Q: And the “AUC0–t” value ([1]; kidneys, IP 10 mg/kg)?
A: 16.3 ± 7.2 h %ID/g

Q: What about the Cl/F ([1]; kidneys, IP 10 mg/kg) of the same compound?
A: 12 ± 7 mL/h

Q: What about the “AUC0–t” value ([1]; kidneys, PO 10 mg/kg) of the same compound?
A: 2.5 ± 0.9 h %ID/g

Q: And the Cl/F ([1]; kidneys, PO 10 mg/kg)?
A: 51 ± 25 mL/h

Q: And the “AUC0–t” value ([1]; liver, IP 10 mg/kg)?
A: 3.9 ± 1.3 h %ID/g

Q: What about the Cl/F ([1]; liver, IP 10 mg/kg) of the same compound?
A: 31 ± 13 mL/h

Q: And the “AUC0–t” value ([1]; liver, PO 10 mg/kg)?
A: 4 ± 2 h %ID/g

Q: What about the Cl/F ([1]; liver, PO 10 mg/kg) of the same compound?
A: 37 ± 23 mL/h

Q: What about the “AUC0–t” value ([1]; lungs, IP 10 mg/kg) of the same compound?
A: 0.86 ± 0.20 h %ID/g

Q: And the Cl/F ([1]; lungs, IP 10 mg/kg)?
A: 82 ± 26 mL/h

Q: And the “AUC0–t” value ([1]; lungs, PO 10 mg/kg)?
A: 17 ± 7 h %ID/g

Q: And the Cl/F ([1]; lungs, PO 10 mg/kg)?
A: 10 ± 6 mL/h

Q: What about the Tmax ([1]; lungs, PO 10 mg/kg) of the same compound?
A: 0.28 ± 0.11 h

Q: What about the “AUC0–t” value ([1]; spleen, IP 10 mg/kg) of the same compound?
A: 1.4 ± 0.5 h %ID/g

Q: And the Cl/F ([1]; spleen, IP 10 mg/kg)?
A: 93 ± 42 mL/h

Q: And the “AUC0–t” value ([1]; spleen, PO 10 mg/kg)?
A: 1.5 ± 0.2 h %ID/g

Q: And the Cl/F ([1]; spleen, PO 10 mg/kg)?
A: 44 ± 16 mL/h

Q: And the “detection of MBQ-167 in tumor” value [2]?
A: not detected

Q: And the “stability in plasma (±15% RSD, RE)” value ([3]; incubation at ambient temperature for four hours)?
A: stable

Q: And the “postpreparative stability in autosampler conditions” value ([3]; plasma, 4 °C)?
A: 8 h

Q: And the “long-term stability at −80 °C” value ([3]; plasma, high drug concentration)?
A: 134 days

Q: What about the “long-term stability at −80 °C” value ([3]; plasma, low drug concentration) of the same compound?
A: 15 days

Q: And the “postpreparative stability RE%” value ([3]; plasma, spiked 2.5 ng/mL, 4 °C)?
A: 8.0%

Q: What about the “short term stability RE%” value ([3]; plasma, spiked 2.5 ng/mL) of the same compound?
A: 4.0%

Q: And the “freeze–thaw stability RE%” value ([3]; plasma, spiked 2.5 ng/mL)?
A: –2.7%

Q: And the “long term stability RE%” value ([3]; plasma, spiked 2.5 ng/mL, 15 days)?
A: 12.6 ^b %

Q: And the “postpreparative stability RE%” value ([3]; plasma, spiked 950 ng/mL, 4 °C)?
A: 15.2%

Q: And the “short term stability RE%” value ([3]; plasma, spiked 950 ng/mL)?
A: –0.5%

Q: And the “freeze–thaw stability RE%” value ([3]; plasma, spiked 950 ng/mL)?
A: –1.2%

Q: And the “long term stability RE%” value ([3]; plasma, spiked 950 ng/mL, 134 days)?
A: –1.0 ^d %

Q: And the “freeze–thaw stability” value ([3]; plasma, three freeze–thaw cycles lasting 24 h)?
A: stable

Q: And the stability in tissues ([4]; incubation in an ice bucket for 3 h)?
A: stable

Q: And the “postpreparative stability RE%” value ([4]; spiked 15 ng/mL, 4 °C)?
A: –15%

Q: What about the “short term stability RE%” value ([4]; spiked 15 ng/mL) of the same compound?
A: 0.1%

Q: And the “freeze–thaw stability RE%” value ([4]; spiked 15 ng/mL)?
A: 1.5%

Q: And the “long term stability RE%” value ([4]; spiked 15 ng/mL)?
A: 6.5%

Q: And the “postpreparative stability RE%” value ([4]; spiked 950 ng/mL, 4 °C)?
A: –6.7%

Q: And the “short term stability RE%” value ([4]; spiked 950 ng/mL)?
A: –12.2%

Q: What about the “freeze–thaw stability RE%” value ([4]; spiked 950 ng/mL) of the same compound?
A: –3.2%

Q: And the “long term stability RE%” value ([4]; spiked 950 ng/mL)?
A: 9.2%

Q: And the “postpreparative stability in autosampler conditions” value ([4]; tissues, 4 °C)?
A: 8 h

Q: What about the “long-term stability at −80 °C” value ([4]; tissues, both low and high concentrations of quality control samples) of the same compound?
A: 90 days

Q: What about the “freeze–thaw stability” value ([4]; tissues, three freeze–thaw cycles lasting 24 h) of the same compound?
A: stable

Q: And the “reduction of HER2-type mammary fat pad tumor growth” value [5]?
A: ~90%

Q: What about the reduction of metastasis [5] of the same compound?
A: ~90% and ~99%

Source: PMC6843717 (ACS Omega, 2019)
